Compound activity from PubChem.
Sampled rows, rich in hits. Any-hit rate of the full collection: about 3%.
TAAR1 ag – human TAAR1 agonism | activation, % at 3 µM | 360,000 compounds, 0.99% hits | CHO RD-HGA16 TAAR1, Fluo-8 calcium fluorescence; vehicle wells 0%, saturating PEA agonist 100% | Q96RJ0;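 active = activation above the mean activation of all test compounds in the run plus 3 SD, cut at about 38% in these data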
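Repeats: no replicates (n 1) | Material: CHO-derived RD-HGA16 cells with stable Gα16 and human TAAR1 | Technique: Kinetic Fluo-8 calcium fluorescence | Schedule: 17-24 h seeding, 75 min 37 °C dye, 30 min RT | Evaluation: % activation from peak over basal fluorescence ratio, DMSO-to-PEA scaled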
M4 ag – agonists of human muscarinic M4 receptor (CHRM4); P08173; CHO-K1 hM4/Gqi5, Fluo-8 calcium fluorescence; vehicle 0%, full acetylcholine response 100%; activation, % at 3 µM; 360,000 compounds, 0.14% hits; AID 624127;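 active = activation above the run mean over all test wells plus 3 SD, cut at about 32% in these data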;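 also: peak over basal fluorescence ratio per well then scaled between controls; 0% = DMSO wells and 100% = acetylcholine at EC100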
Target sequence (P08173 whole entry, looked up): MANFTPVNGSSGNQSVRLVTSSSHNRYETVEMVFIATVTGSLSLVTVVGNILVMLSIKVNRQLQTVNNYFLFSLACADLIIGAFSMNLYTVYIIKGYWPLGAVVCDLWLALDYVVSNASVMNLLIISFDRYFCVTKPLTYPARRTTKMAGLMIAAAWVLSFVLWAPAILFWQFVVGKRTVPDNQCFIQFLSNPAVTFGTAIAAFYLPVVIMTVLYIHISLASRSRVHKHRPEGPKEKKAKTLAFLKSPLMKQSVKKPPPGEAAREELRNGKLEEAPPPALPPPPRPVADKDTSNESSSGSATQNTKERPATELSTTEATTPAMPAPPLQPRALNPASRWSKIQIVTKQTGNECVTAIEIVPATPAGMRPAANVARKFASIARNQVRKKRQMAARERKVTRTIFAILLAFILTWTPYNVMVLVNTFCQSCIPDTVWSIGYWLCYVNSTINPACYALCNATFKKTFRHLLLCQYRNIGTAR
CHRM4 PAM – positive allosteric modulators of human muscarinic M4 receptor; P08173; AID 624126; activation, % at 3 µM; 360,000 compounds, 0.4% hits; CHO-K1 hM4/Gqi5, Fluo-8 calcium fluorescence, ACh EC20; 0% = ACh EC20, 100% = maximal ACh;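 active = activation above its plate's cutoff, the mean activation of sample wells plus 3 SD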
CHRM4 antagonist – antagonists of human muscarinic M4 receptor (CHRM4) | P08173 | CHO-hM4 cells, ACh EC80, Fluo-8 calcium fluorescence | inhibition, % at 3 µM | 360,000 compounds, 0.73% hits | AID 624125;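 active = inhibition above its plate's cutoff, the mean inhibition of sample wells plus 3 SD, cut at about 27% in these data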;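 also: 0% = acetylcholine EC80 with DMSO and 100% = DMSO without agonist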
TAAR1 antag – antagonists of human TAAR1; CHO RD-HGA16 TAAR1, Fluo-8 calcium fluorescence, antagonist; inhibition, % at 3 µM; 360,000 compounds, 1.5% hits;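 active = inhibition above a per-plate cutoff, the mean inhibition of test compounds on that plate plus 3 SD, cut at about 49% in these data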;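 also: 0% = DMSO plus EC80 beta-PEA response and 100% = DMSO alone without agonist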
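Test system: hTAAR1-expressing CHO RD-HGA16 cells, Gα16-coupled; Probe or stimulus: EC80 β-phenethylamine stimulus; Compound dosing: single nominal final test compound concentration of 3 µM; Timing: 140 s kinetic read after compound, 140 s after agonist; Signal: Fluo-8 calcium-sensitive fluorescence; Measure: % inhibition of agonist calcium response; Controls: DMSO and EC80 PEA controls.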
An asterisk follows results filed as active; nt = no result shown.

SMILES	TAAR1 ag	M4 ag	CHRM4 PAM	CHRM4 antagonist	TAAR1 antag
CC(C)Cc1ccc(C(C)C(=O)Nc2ccccc2O)cc1 (configuration not stated)	77*	43*	-32	38*	92*
CCOC(=O)c1ccccc1NC(=O)CSc1nnnn1C	-1	0	19*	0	-2
Cc1ccc(-c2cc(C(=O)N3CCN(c4ccccc4O)CC3)c3ccccc3n2)o1	14	16	-9	11	62*
O=S1(=O)CC(N2CCCC2)CN1Cc1cn(Cc2ccccc2)nn1 (configuration not stated)	1	1	5	-5	-4
Cc1csc2c(N3CCN(C(=S)Nc4ccc(C(F)(F)F)cc4)CC3)ncnc12	47*	11	-22	4	38
Oc1ccc(Cl)cc1C=Nc1ccc2c3c(cccc13)CC2	3	71*	-25	36*	-9
Cc1cccc2cc(CN(CC3CCCO3)S(=O)(=O)c3ccccc3)c(=O)[nH]c12 (configuration not stated)	10	16	-5	4	49*
CCC(C(=O)OC)n1cnc2c(cnn2-c2ccc(Cl)cc2)c1=O (configuration not stated)	12	6	-3	8	49*
CC(C)[C@H](NC(=O)c1ccc(Cl)cc1Cl)C(=O)N1CCC[C@H]1C(=O)NCc1ccccc1	-1	nt	nt	nt	-4
CCn1cc(/C=C(\NC(=O)c2ccccc2OC)C(=O)NCCN2CCOCC2)c2ccccc21	13	7	2	-13	-16
CCOC(=O)[C@]12CCCC=C1N(Cc1ccc3c(c1)OCO3)C(=O)[C@H](CC(=O)NCc1cccc(C(F)(F)F)c1)C2	3	2	1	-17	5
O=C(/C=C/c1ccccc1)NC(=S)Nc1ccccc1	-1	0	-5	-13	8
Cc1cc(C)c(OCC(=O)Nc2cccc(NC(=O)c3ccco3)c2)c(Br)c1	7	15	-9	13	52*
CCCC(=O)N1CCCC(c2cc(C(=O)Nc3ccccc3)no2)C1 (configuration not stated)	-1	-1	-4	0	-21
COc1ccc(Cl)cc1NC(=O)C(OC)c1ccccc1 (configuration not stated)	3	-1	2	0	-5
COc1ccccc1NNC(=O)c1cc(C(C)(C)C)nn1Cc1ccccc1	3	8	-12	11	49*
O=C1c2cc(Cl)ccc2OC2(CCNCC2)C12CC(c1ccccc1)=NO2 (configuration not stated)	43*	9	11	8	39
CC(C)NC(=O)C1(C)CCN1C(=O)c1ccccc1 (configuration not stated)	5	0	1	1	-10
Cc1ccc(C(=O)NC(=S)NNC(=O)c2ccccc2[N+](=O)[O-])cc1	38*	0	4	0	3
O=C(/C=C/c1cccc(Cl)c1)OCC(=O)c1ccc[nH]1	1	0	3	-11	-26
Cc1c(C=NCCOCc2ccccc2)cnn1C	42*	1	0	5	25
O=S(=O)(c1ccccc1)N1N=C(c2ccccc2)CC1c1ccccc1 (configuration not stated)	0	1	-10	6	6
O=S(=O)(c1ccc(N2CCCCCC2)nc1)N1CCCC1	8	0	-17	29*	-1
CC1CC(C)CN(C(=S)Nc2ccc(SC(F)F)cc2)C1 (configuration not stated)	41*	7	-6	-17	15
N#Cc1ccc(S(=O)(=O)N2CCCc3nc(-c4ccc(Br)cc4)ccc32)cc1	2	nt	nt	nt	-6
SMILES	TAAR1 ag	M4 ag	CHRM4 PAM	CHRM4 antagonist	TAAR1 antag
CC(=O)N(C1=C(Cl)C(=O)c2ccccc2C1=O)C1CCCCC1	42*	11	-13	44*	40
CCOc1ccc(Cn2nnc(C(=O)NCc3ccc(OC)cc3)c2N)cc1	50*	9	-1	-7	13
O=C(N[C@H](Cc1ccccc1)C(=O)NCC1CCCCC1)[C@H]1O[C@@H](n2ccc(=O)[nH]c2=O)[C@H](O)[C@@H]1O	0	nt	nt	nt	-13
CCOC(=O)c1ccc(Nc2ncnc3nc[nH]c23)cc1	9	9	3	-20	22
CCc1noc2cc(-c3ccccc3)n(C)c(=O)c12	2	nt	nt	nt	-26
CN(C)CCCN(C(=O)COc1ccc(Cl)cc1)c1nc2ccc(F)cc2s1	41*	14	-6	11	5
